Measured values published in ChEMBL document CHEMBL1123462, “Indolo[2,1-c][1,4]benzodiazepines: a new class of antiallergic agents” (J Med Chem, 1986).
pIC50: −log10 of the molar value.

Tests used:
Rattus norvegicus [1] = experiment: Compound was tested for percent inhibition, at 10 mg/kg administered intravenously against histamine by Dunnett's test; conditions: iv
Rattus norvegicus [2] = experiment: Compound was tested for the inhibition of rat passive cutaneous anaphylaxis (PCA) at 10 mg/kg dose iv (5 min pretreatment); format: functional
Procedure, shortened: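 Rat skin IgE/ovalbumin PCA with simultaneous intradermal histamine and serotonin wheals. Drug given iv 5 min before the iv ovalbumin/Evans Blue challenge. Read 30 min later by wheal size and colour score. %inhibition = (1 − mean treated/mean control score)×100. Dunnett's test, p ≤ 0.05.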

Cavia porcellus [3] = experiment: Compound was tested for the inhibition of guinea pig active lung anaphylaxis (ALA) at 100 mg/kg iv; format: functional
Procedure, shortened: (§1)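 Guinea pigs were sensitized with egg albumin 1 mg sc plus Bordetella pertussis vaccine adjuvant. Two weeks later: pentobarbital 65 mg/kg ip, then trachea, jugular vein and carotid cannulated. Drug given iv before an iv egg albumin challenge (0.5 mg/kg). Airway resistance (bronchoconstriction) and arterial pressure monitored. %inhibition given as mean ± SE; ED50 iv with 95% confidence limits.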

Rattus norvegicus [4] = experiment: Compound was tested for percent inhibition, at 10 mg/kg administered intravenously against serotonin by Dunnett's test; conditions: iv
Rattus norvegicus [5] = experiment: Compound was tested […] for the inhibition of serotonin release in rat peritoneal cell; format: functional
Rattus norvegicus [6] = experiment: Compound was tested for percent inhibition, at 1 mg/kg administered intravenously against rat passive cutaneous anaphylaxis by Dunnett''s test; conditions: iv, read-out: Inhibition
Rattus norvegicus [7] = experiment: Compound was tested for the inhibition of rat passive cutaneous anaphylaxis (PCA) administered intraperitoneally; format: functional; conditions: ip
Procedure, shortened: (§2)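 Male Sprague-Dawley rats were given 0.05 mL of high-titer IgE rat anti-ovalbumin antiserum intradermally. 24 h later: iv ovalbumin plus Evans Blue in saline, with simultaneous intradermal serotonin and histamine. Drug given ip 1 h before antigen. At 30 min, skin was reflected and wheal size and colour scored against a chart. %inhibition = (1 − mean treated/mean control score)×100. Dunnett's test, p ≤ 0.05.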

Rattus norvegicus [8] = experiment: Compound was tested for percent inhibition, at 1 mg/kg administered intravenously against histamine; conditions: iv, read-out: Inhibition
Cavia porcellus [9] = experiment: Compound was tested for the inhibition of guinea pig active lung anaphylaxis (ALA) at 0.001 mg/kg iv; format: functional
Procedure, shortened: as §1

Rattus norvegicus [10] = experiment: Compound was tested for percent inhibition, at 0.37 mg/kg administered intraperitoneally against histamine; format: functional; conditions: ip, route intraperitoneal
Procedure, shortened: as §2

Rattus norvegicus [11] = experiment: Compound was tested for the inhibition of rat passive cutaneous anaphylaxis (PCA) at 0.37 mg/kg dose ip (1h pretreatment); format: functional; conditions: route intraperitoneal
Procedure, shortened: as §2

Cavia porcellus [12] = experiment: Inhibition of guinea pig ALA at a dose of 1 mg/kg 8 hr after postdosing orally; format: functional; conditions: route oral
Procedure, shortened: (§3)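 Guinea pigs were sensitized with egg albumin 1 mg sc plus pertussis vaccine adjuvant. Two weeks later they were anesthetized (pentobarbital 65 mg/kg ip) and cannulated. Drug was given ip or orally at 1 mg/kg. Challenge with egg albumin 0.5 mg/kg iv at 1, 7, 8 or 24 h post-dose, with bronchoconstriction measured. %inhibition given as mean ± SD.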

Cavia porcellus [13] = experiment: Inhibition of guinea pig ALA at a dose of 1 mg/kg 24 hr after postdosing orally; format: functional; conditions: route oral
Procedure, shortened: as §3

Cavia porcellus [14] = experiment: Inhibition of guinea pig ALA at a dose of 1 mg/kg 7 hr after postdosing intraperitoneally; format: functional; conditions: ip, route intraperitoneal
Procedure, shortened: as §3

Cavia porcellus [15] = experiment: Inhibition of guinea pig ALA at a dose of 1 mg/kg 1 hr after postdosing orally; format: functional; conditions: route oral
Procedure, shortened: as §3

Rattus norvegicus [16] = experiment: Compound was tested for percent inhibition, at 3.3 mg/kg administered intraperitoneally against serotonin by Dunnett's test; format: functional; conditions: ip, route intraperitoneal
Procedure, shortened: as §2

Cavia porcellus [17] = experiment: Inhibition of guinea pig ALA at a dose of 1 mg/kg 24 hr after postdosing intraperitoneally; format: functional; conditions: ip, route intraperitoneal
Procedure, shortened: as §3

Rattus norvegicus [18] = experiment: Compound was tested for percent inhibition, at 0.37 mg/kg administered intraperitoneally against serotonin by Dunnett's test; format: functional; conditions: ip, route intraperitoneal
Procedure, shortened: as §2

Rattus norvegicus [19] = experiment: Compound was tested for percent inhibition, at 3.3 mg/kg administered intraperitoneally against histamine by Dunnett's test; format: functional; conditions: ip, route intraperitoneal
Procedure, shortened: as §2

Rattus norvegicus [20] = experiment: Compound was tested for percent inhibition, at 3.3 mg/kg administered intraperitoneally against rat passive cutaneous anaphylaxis by Dunnett's test; format: functional; conditions: ip, route intraperitoneal
Procedure, shortened: as §2

Cavia porcellus [21] = experiment: Inhibition of guinea pig ALA at a dose of 1 mg/kg 1 hr after postdosing intraperitoneally; format: functional; conditions: ip, route intraperitoneal
Procedure, shortened: as §3

Cavia porcellus [22] = experiment: Compound was tested for the inhibition of guinea pig active lung anaphylaxis (ALA) administered intravenously; format: functional; conditions: iv
Procedure, shortened: as §1

Rattus norvegicus [23] = experiment: Compound was tested for percent inhibition, at 1.1 mg/kg administered intraperitoneally against histamine; format: functional; conditions: ip, route intraperitoneal
Procedure, shortened: as §2

Rattus norvegicus [24] = experiment: Compound was tested […] for the inhibition of serotonin release in rat peritoneal cell
Cavia porcellus [25] = experiment: Compound was tested for the inhibition of guinea pig active lung anaphylaxis (ALA) Dose administered intravenously; format: functional
Procedure, shortened: as §1

Cavia porcellus [26] = experiment: Percent inhibition at a dose of 1 mg/kg at given time postdosing orally 1 h; format: functional; conditions: route oral
Procedure, shortened: as §3

Rattus norvegicus [27] = experiment: Compound was tested for percent inhibition, at 1.1 mg/kg administered intraperitoneally against serotonin by Dunnett's test; format: functional; conditions: ip, route intraperitoneal
Procedure, shortened: as §2

Cavia porcellus [28] = experiment: Percent inhibition at a dose of 1 mg/kg at given time postdosing intraperitoneally 24 h; format: functional; conditions: ip, route intraperitoneal
Procedure, shortened: as §3

Cavia porcellus [29] = experiment: Percent inhibition at a dose of 1 mg/kg at given time postdosing orally 8 h; format: functional; conditions: route oral
Procedure, shortened: as §3

Rattus norvegicus [30] = species: Rattus norvegicus; experiment: Compound was tested for the inhibition of rat passive cutaneous anaphylaxis (PCA) Percent inhibition; format: functional
Procedure, shortened: as §2

Cavia porcellus [31] = experiment: Percent inhibition at a dose of 1 mg/kg at given time postdosing intraperitoneally 1 h; format: functional; conditions: ip, route intraperitoneal
Procedure, shortened: as §3

Cavia porcellus [32] = experiment: Percent inhibition at a dose of 1 mg/kg at given time postdosing orally 24 h; format: functional; conditions: route oral
Procedure, shortened: as §3

Cavia porcellus [33] = experiment: Percent inhibition at a dose of 1 mg/kg at given time postdosing intraperitoneally 7 h; format: functional; conditions: ip, route intraperitoneal
Procedure, shortened: as §3

Rattus norvegicus [34] = experiment: Compound was tested for the inhibition of rat passive cutaneous anaphylaxis (PCA) Dose administered intraperitoneally; format: functional
Procedure, shortened: as §2

Cavia porcellus [35] = species: Cavia porcellus; experiment: Compound was tested for the inhibition of guinea pig active lung anaphylaxis (ALA) Percent inhibition; format: functional
Procedure, shortened: as §1

O=C([O-])c1cc(=O)c2c(OCC(O)COc3cccc4oc(C(=O)[O-])cc(=O)c34)cccc2o1.[Na+].[Na+] [CROMOLYN SODIUM] showed an inhibition in vivo at 10 mg/kg (Rattus norvegicus [1]) of 8.5%, an inhibition in vivo at 10 mg/kg (Rattus norvegicus [2]) of 97% and an inhibition in vivo at 100 mg/kg (Cavia porcellus [3]) of 25%. It also gave an inhibition in vivo at 10 mg/kg (Rattus norvegicus [4]) of 21.4%, a pIC50 (Rattus norvegicus [5]) of 3.59 and an inhibition in vivo at 1 mg/kg (Rattus norvegicus [6]) of 37%. It also gave an ED50 (Rattus norvegicus [7]) of 2.55 mg/kg and an inhibition in vivo at 1 mg/kg (Rattus norvegicus [8]) of 0%.
Compound CN1CCC(=C2c3ccccc3CC(=O)c3sccc32)CC1 [KETOTIFEN] has an inhibition in vivo at 0.001 mg/kg (Cavia porcellus [9]) of 57%, an inhibition in vivo at 0.37 mg/kg (Rattus norvegicus [10]) of 64.6% and an inhibition in vivo at 0.37 mg/kg (Rattus norvegicus [11]) of 63.3%. For the same compound, the pIC50 (Rattus norvegicus [5]) was 4.64, the inhibition in vivo at 1 mg/kg (Cavia porcellus [12]) was 73% and the inhibition in vivo at 1 mg/kg (Cavia porcellus [13]) was 37%. For the same compound, the inhibition in vivo at 1 mg/kg (Cavia porcellus [14]) was 68%, the inhibition in vivo at 1 mg/kg (Cavia porcellus [15]) was 68% and the inhibition in vivo at 3.3 mg/kg (Rattus norvegicus [16]) was 35.3%. It also gave an ED50 (Rattus norvegicus [7]) of 0.32 mg/kg, an inhibition in vivo at 1 mg/kg (Cavia porcellus [17]) of 6.5% and an inhibition in vivo at 0.37 mg/kg (Rattus norvegicus [18]) of 14.8%. For the same compound, the inhibition in vivo at 3.3 mg/kg (Rattus norvegicus [19]) was 62.5%, the inhibition in vivo at 3.3 mg/kg (Rattus norvegicus [20]) was 92.4% and the inhibition in vivo at 1 mg/kg (Cavia porcellus [21]) was 82%. It also gave an ED50 (Cavia porcellus [22]) of 0.002 mg/kg.
O=c1[nH]c2ccccc2n1CCCN1CCN(C(c2ccccc2)c2ccccc2)CC1 [OXATOMIDE] showed an inhibition in vivo at 1.1 mg/kg (Rattus norvegicus [23]) of 38%, a pIC50 (Rattus norvegicus [24]) of 4.70 and a Dose (Cavia porcellus [25]) of 1 mg/kg. For the same compound, the inhibition in vivo at 1 mg/kg (Cavia porcellus [26]) was -5%, the inhibition in vivo at 1.1 mg/kg (Rattus norvegicus [27]) was 35.1% and the inhibition in vivo at 1 mg/kg (Cavia porcellus [28]) was 10.6%. The inhibition in vivo at 1 mg/kg (Cavia porcellus [29]) was 45%, the Inhibition (Rattus norvegicus [30]) was 69.1% and the inhibition in vivo at 3.3 mg/kg (Rattus norvegicus [16]) was 46.5%. It also gave an ED50 (Rattus norvegicus [7]) of 1.2 mg/kg, an inhibition in vivo at 1 mg/kg (Cavia porcellus [31]) of 16% and an inhibition in vivo at 1 mg/kg (Cavia porcellus [32]) of 25%. For the same compound, the inhibition in vivo at 1 mg/kg (Cavia porcellus [33]) was 54%, the inhibition in vivo at 3.3 mg/kg (Rattus norvegicus [19]) was 49.3% and the inhibition in vivo at 3.3 mg/kg (Rattus norvegicus [20]) was 100%. The Dose (Rattus norvegicus [34]) was 1.1 mg/kg and the Inhibition (Cavia porcellus [35]) was 43%.
